Results: ChEMBL document CHEMBL1145542, “Discovery of a new class of potent, selective, and orally bioavailable CRTH2 (DP2) receptor antagonists for the treatment of allergic inflammatory diseases” (J Med Chem, 2008)

Tests used:
[1] = Intrinsic clearance per mg of protein in rat liver microsomes at 3 uM; assay type: ADME, Microsome
How it was run: (§1)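 Rat or human liver microsomes (0.5 mg/mL final) in 0.1 M phosphate pH 7.4 with 3 µM compound (1% DMSO), preincubated at 37 °C, started with 1 mM NADPH. Quenched with cold acetonitrile at 0, 15, 30, 45 min; LC/MS-MS of compound disappearance gives intrinsic clearance.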

[2] = target: T1, Prostaglandin D2 receptor 2 (Homo sapiens, UniProt Q9Y5Y4); experiment: Displacement of [3H]PGD2 from human CRTH2 receptor expressed in CHO cells; assay type: cell-based
T1 sequence (Q9Y5Y4 whole entry): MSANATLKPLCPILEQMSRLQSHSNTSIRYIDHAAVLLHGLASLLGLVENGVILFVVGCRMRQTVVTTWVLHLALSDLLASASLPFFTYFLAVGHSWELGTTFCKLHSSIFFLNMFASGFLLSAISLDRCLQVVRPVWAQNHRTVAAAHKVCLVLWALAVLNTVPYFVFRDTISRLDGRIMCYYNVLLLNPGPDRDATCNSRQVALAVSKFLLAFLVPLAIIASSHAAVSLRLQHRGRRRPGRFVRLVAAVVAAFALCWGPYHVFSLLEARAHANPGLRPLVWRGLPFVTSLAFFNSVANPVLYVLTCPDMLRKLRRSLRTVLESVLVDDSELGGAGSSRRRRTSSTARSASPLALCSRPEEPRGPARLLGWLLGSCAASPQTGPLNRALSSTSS
How it was run: (§2)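 Scintillation proximity competition assay: 2–5 µg human or mouse CRTH2 membranes (nitrogen-cavitation, differential centrifugation) with WGA-SPA beads and 1.5 nM [3H]PGD2 in 10 mM HEPES/KOH pH 7.4, 10 mM MnCl2, protease inhibitors, 1% Me2SO, 90 min shaking at room temperature. Nonspecific binding with 1 µM PGD2. Ki by Cheng–Prusoff, mean of ≥3 independent experiments.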

[3] = Apparent permeability across human Caco-2 cell membrane at 10 uM; assay type: ADME, cell-based
How it was run: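 Caco-2 monolayers grown 21 days on Transwell filters; TEER above 800 ohm·cm² required. 10 µM test compound in HBSS added apically (A to B) or basolaterally (B to A), 2 h at 37 °C. Both compartments sampled, analysed by LC/MS-MS.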

Cytochrome P450 2C9 = Cytochrome P450 2C9 (Homo sapiens, UniProt P11712); experiment: Inhibition of human recombinant CYP2C9; assay type: ADME
Cytochrome P450 2C9, sequence (P11712 whole entry, canonical isoform): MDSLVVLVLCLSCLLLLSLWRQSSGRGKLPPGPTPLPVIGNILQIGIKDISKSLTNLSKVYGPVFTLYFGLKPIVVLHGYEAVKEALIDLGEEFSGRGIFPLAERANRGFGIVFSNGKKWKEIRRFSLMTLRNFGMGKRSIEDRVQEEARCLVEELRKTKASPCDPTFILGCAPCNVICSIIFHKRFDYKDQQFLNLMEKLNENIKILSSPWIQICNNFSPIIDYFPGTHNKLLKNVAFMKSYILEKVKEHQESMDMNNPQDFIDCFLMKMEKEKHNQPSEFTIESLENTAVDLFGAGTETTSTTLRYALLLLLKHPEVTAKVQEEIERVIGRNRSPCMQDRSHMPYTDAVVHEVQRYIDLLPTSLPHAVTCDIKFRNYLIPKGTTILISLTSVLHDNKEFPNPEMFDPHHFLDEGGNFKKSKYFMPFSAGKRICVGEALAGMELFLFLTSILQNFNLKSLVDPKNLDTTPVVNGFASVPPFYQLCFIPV
How it was run: (§3)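 Human recombinant CYP1A2, 2C9, 2C19, 2D6 and 3A4, each turning an isoform-specific fluorogenic substrate into a fluorescent product; test compound up to 10 µM final in 1% DMSO; fluorescence read-out.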

Cytochrome P450 2D6 = Cytochrome P450 2D6 (Homo sapiens, UniProt P10635); experiment: Inhibition of human recombinant CYP2D6; assay type: ADME; how it was run: as §3
Cytochrome P450 2D6, sequence (P10635 whole entry): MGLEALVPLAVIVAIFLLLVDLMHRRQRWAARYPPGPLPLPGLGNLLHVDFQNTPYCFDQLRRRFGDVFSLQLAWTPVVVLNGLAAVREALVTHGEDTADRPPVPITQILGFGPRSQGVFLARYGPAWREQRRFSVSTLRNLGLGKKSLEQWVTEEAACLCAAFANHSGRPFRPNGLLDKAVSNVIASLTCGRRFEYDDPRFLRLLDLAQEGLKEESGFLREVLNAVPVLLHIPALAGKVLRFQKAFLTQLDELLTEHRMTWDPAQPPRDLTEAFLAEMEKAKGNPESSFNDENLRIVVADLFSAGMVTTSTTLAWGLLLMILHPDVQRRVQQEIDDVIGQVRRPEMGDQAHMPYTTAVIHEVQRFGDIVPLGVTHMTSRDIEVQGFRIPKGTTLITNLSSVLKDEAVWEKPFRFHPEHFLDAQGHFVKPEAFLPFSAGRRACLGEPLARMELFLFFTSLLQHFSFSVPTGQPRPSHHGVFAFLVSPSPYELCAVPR

Cytochrome P450 1A2 = target: T2, Cytochrome P450 1A2 (Homo sapiens, UniProt P05177); experiment: Inhibition of human recombinant CYP1A2; assay type: ADME; how it was run: as §3
T2 sequence (P05177 whole entry): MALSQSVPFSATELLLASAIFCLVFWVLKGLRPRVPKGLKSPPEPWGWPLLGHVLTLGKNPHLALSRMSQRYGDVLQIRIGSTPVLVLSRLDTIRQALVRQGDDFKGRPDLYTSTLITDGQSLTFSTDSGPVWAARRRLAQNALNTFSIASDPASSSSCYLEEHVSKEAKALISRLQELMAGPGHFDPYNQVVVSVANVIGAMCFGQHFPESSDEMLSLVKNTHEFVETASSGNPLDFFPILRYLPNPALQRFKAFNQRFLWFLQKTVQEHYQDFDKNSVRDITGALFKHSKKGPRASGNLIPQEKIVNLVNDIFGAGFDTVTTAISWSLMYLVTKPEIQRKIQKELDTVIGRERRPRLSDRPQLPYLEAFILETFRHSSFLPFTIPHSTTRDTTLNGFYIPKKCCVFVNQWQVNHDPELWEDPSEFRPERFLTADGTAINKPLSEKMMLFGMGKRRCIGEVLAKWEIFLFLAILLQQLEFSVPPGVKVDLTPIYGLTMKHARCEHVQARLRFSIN

[4] = target: T3, Prostaglandin D2 receptor 2 (Mus musculus, UniProt Q9Z2J6); experiment: Displacement of [3H]PGD2 from mouse CRTH2 receptor expressed in HEK293 cells; assay type: cell-based; how it was run: as §2
T3 sequence (Q9Z2J6 whole entry): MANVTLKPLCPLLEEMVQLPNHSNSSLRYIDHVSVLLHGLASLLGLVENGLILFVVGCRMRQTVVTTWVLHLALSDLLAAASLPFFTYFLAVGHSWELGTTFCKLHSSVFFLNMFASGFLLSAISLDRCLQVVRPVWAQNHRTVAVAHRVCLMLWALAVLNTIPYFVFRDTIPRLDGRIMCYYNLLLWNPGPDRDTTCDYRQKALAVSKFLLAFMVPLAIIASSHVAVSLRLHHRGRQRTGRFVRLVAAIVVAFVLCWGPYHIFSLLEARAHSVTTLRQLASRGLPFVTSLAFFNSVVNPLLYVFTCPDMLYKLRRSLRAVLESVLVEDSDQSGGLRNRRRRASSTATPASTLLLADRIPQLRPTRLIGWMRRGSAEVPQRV

[5] = target: T1, Prostaglandin D2 receptor 2; experiment: Antagonist activity at human CRTH2 receptor expressed in CHO cell membrane by [35S]GTP-gamma-S binding assay; assay type: functional, cell membranes
How it was run: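 [35S]GTPγS binding at 30 °C on 10 µg human CRTH2 membranes in 20 mM HEPES/KOH pH 7.4, 10 mM MgCl2, 10 µg/mL saponin, 3 µM GDP, 150 mM NaCl, 2% Me2SO. PGD2 preincubation 10 min (antagonist mode: 80 nM PGD2), then 0.15 nM [35S]GTPγS for 30 min. Nonspecific binding with 10 µM GTPγS; stopped by centrifugation, scintillation counting.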

Cytochrome P450 3A4 = Cytochrome P450 3A4 (Homo sapiens, UniProt P08684); experiment: Inhibition of human recombinant CYP3A4; assay type: ADME; how it was run: as §3
Cytochrome P450 3A4, sequence (P08684 whole entry): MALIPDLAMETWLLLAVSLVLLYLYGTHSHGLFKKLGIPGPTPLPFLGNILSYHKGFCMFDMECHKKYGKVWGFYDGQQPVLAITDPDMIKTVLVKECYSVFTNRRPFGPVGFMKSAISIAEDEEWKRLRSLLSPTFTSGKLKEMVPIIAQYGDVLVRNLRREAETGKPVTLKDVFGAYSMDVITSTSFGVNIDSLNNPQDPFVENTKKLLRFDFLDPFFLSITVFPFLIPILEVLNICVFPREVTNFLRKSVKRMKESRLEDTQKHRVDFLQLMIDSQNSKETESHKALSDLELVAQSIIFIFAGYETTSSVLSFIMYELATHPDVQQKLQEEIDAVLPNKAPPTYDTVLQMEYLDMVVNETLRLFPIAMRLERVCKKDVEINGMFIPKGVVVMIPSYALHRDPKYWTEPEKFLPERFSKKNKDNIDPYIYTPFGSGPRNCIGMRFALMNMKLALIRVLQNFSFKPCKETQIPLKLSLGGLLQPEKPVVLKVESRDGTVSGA

Cytochrome P450 2C19 = Cytochrome P450 2C19 (Homo sapiens, UniProt P33261); experiment: Inhibition of human recombinant CYP2C19; assay type: ADME; how it was run: as §3
Cytochrome P450 2C19, sequence (P33261 whole entry): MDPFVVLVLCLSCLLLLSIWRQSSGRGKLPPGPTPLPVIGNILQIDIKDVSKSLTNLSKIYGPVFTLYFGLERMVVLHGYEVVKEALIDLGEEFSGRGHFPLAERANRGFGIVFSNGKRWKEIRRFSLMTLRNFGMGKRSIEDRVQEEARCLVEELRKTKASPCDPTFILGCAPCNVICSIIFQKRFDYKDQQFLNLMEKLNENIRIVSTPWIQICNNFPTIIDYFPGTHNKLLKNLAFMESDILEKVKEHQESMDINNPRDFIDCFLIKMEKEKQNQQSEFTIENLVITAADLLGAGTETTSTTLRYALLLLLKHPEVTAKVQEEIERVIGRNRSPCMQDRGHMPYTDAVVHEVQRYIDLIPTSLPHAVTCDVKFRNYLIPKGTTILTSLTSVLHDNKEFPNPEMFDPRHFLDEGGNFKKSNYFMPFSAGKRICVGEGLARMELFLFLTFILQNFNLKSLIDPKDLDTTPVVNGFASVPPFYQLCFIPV

[6] = Intrinsic clearance per mg of protein in human liver microsomes at 3 uM; assay type: ADME, Microsome; how it was run: as §1
[7] = Tmax in Beagle dog at 1 mg/kg, iv; assay type: ADME, organism-based, Canis lupus familiaris; parameters: dose 1 mg/kg, route intravenous; settings: in vivo
How it was run: (§4)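 Three male beagle dogs, crossover design; 1 mg/kg given as a solution, iv bolus and oral gavage. Serial blood sampled up to 48 h post dose. Individual plasma samples analysed by LC-MS/MS; PK parameters derived by non-compartmental analysis.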

[8] = Inhibition of prostanoid FP receptor
[9] = Cmax in rat at 1 mg/kg, iv; assay type: ADME, organism-based; parameters: dose 1 mg/kg, route intravenous; settings: in vivo
How it was run: (§5)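 Male Sprague–Dawley or Janvier rats, three per route, dosed by oral gavage or iv bolus. Serial blood drawn through an indwelling carotid catheter up to 24 h post dose. Plasma pooled by time point, analysed by LC-MS/MS; non-compartmental analysis.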

[10] = Cmax in Beagle dog at 1 mg/kg, po; settings: in vivo
[11] = Volume of distribution at steady state in Beagle dog at 1 mg/kg, iv; assay type: ADME, organism-based, Canis lupus familiaris; parameters: dose 1 mg/kg, route intravenous; settings: in vivo, read-out: Vdss; how it was run: as §4
[12] = target: Prostaglandin E2 receptor EP2 subtype (Homo sapiens, UniProt P43116); experiment: Inhibition of prostanoid EP2 receptor
Prostaglandin E2 receptor EP2 subtype, sequence (P43116 whole entry): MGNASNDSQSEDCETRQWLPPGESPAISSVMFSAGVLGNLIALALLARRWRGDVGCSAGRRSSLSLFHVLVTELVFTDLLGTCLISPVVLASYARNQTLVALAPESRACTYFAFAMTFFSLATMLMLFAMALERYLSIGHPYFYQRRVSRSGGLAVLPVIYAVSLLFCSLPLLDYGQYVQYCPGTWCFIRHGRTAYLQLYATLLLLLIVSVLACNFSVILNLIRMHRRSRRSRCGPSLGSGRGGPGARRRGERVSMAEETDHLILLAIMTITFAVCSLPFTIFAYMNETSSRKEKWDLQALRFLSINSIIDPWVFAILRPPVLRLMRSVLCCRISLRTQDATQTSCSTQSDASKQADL

[13] = target: T4, Prostaglandin D2 receptor (Homo sapiens, UniProt Q13258); experiment: Inhibition of prostaglandin D2 receptor
T4 sequence (Q13258 whole entry): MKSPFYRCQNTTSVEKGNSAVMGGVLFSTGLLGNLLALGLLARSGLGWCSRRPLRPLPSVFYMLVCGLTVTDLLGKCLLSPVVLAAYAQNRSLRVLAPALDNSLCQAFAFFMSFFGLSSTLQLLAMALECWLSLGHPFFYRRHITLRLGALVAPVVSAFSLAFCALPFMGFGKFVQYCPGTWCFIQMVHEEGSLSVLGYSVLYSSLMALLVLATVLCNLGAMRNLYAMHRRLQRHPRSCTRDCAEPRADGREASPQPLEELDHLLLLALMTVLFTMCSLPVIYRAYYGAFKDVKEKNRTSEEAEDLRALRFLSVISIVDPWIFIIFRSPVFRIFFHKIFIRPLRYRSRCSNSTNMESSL

[14] = Lipophilicity, log D of the compound; assay type: physicochemical; settings: octanol/water
[15] = AUC (0 to last t) in rat at 1 mg/kg, iv; assay type: ADME, organism-based; parameters: time 0 - last, dose 1 mg/kg, route intravenous; settings: plasma; how it was run: as §5
[16] = Half life in rat at 1 mg/kg, iv; assay type: ADME, organism-based; parameters: dose 1 mg/kg, route intravenous; settings: in vivo; how it was run: as §5
[17] = Tmax in rat at 5 mg/kg, po; assay type: ADME, organism-based; parameters: dose 5 mg/kg, route oral; settings: in vivo; how it was run: as §5
[18] = Cmax in rat at 5 mg/kg, po; assay type: ADME, organism-based; parameters: dose 5 mg/kg, route oral; settings: in vivo; how it was run: as §5
[19] = Clearance in Beagle dog at 1 mg/kg, iv; assay type: ADME, organism-based, Canis lupus familiaris; parameters: dose 1 mg/kg, route intravenous; settings: in vivo; how it was run: as §4
[20] = Half life in rat at 5 mg/kg, po; assay type: ADME, organism-based; parameters: dose 5 mg/kg, route oral; settings: in vivo; how it was run: as §5
[21] = Half life in Beagle dog at 1 mg/kg, iv; assay type: ADME, organism-based, Canis lupus familiaris; parameters: dose 1 mg/kg, route intravenous; settings: in vivo; how it was run: as §4
[22] = Volume of distribution at steady state in rat at 1 mg/kg, iv; assay type: ADME, organism-based; parameters: dose 1 mg/kg, route intravenous; settings: in vivo, read-out: Vdss; how it was run: as §5
[23] = Inhibition of prostanoid EP4 receptor
[24] = AUC (0 to last t) in Beagle dog at 1 mg/kg, iv; assay type: ADME, organism-based, Canis lupus familiaris; parameters: time 0 - last, dose 1 mg/kg, route intravenous; settings: plasma; how it was run: as §4
[25] = Clearance in rat at 1 mg/kg, iv; assay type: ADME, organism-based; parameters: dose 1 mg/kg, route intravenous; settings: in vivo; how it was run: as §5
[26] = AUC (0 to last t) in rat at 5 mg/kg, po; assay type: ADME, organism-based; parameters: time 0 - last, dose 5 mg/kg, route oral; settings: plasma; how it was run: as §5
[27] = Cmax in Beagle dog at 1 mg/kg, iv; assay type: ADME, organism-based, Canis lupus familiaris; parameters: dose 1 mg/kg, route intravenous; settings: in vivo; how it was run: as §4
[28] = Tmax in rat at 1 mg/kg, iv; assay type: ADME, organism-based; parameters: dose 1 mg/kg, route intravenous; settings: in vivo; how it was run: as §5
[29] = Tmax in Beagle dog at 1 mg/kg, po; settings: in vivo
[30] = Oral bioavailability in rat at 5 mg/kg; assay type: ADME, organism-based; settings: in vivo; how it was run: as §5
[31] = Inhibition of prostanoid EP3 receptor
[32] = Oral bioavailability in Beagle dog at 1 mg/kg; assay type: ADME, organism-based, Canis lupus familiaris; settings: in vivo; how it was run: as §4
[33] = AUC (0 to last t) in Beagle dog at 1 mg/kg, po; assay type: ADME, organism-based, Canis lupus familiaris; parameters: time 0 - last, dose 1 mg/kg, route oral; settings: plasma; how it was run: as §4

O=C(O)CN1C(=O)C2(CC(=O)N(Cc3ccccc3)C2=O)c2cc(Cl)ccc21 (stereo not drawn)
microsomal CLint at 3 µM [1]: 9 µL/min/mg
Ki [2]: 196 nM
Papp at 10 µM [3]: 3 ×10⁻⁶ cm/s
IC50 (Cytochrome P450 2C9): > 10000 nM
IC50 (Cytochrome P450 2D6): > 10000 nM
IC50 (Cytochrome P450 1A2): > 10000 nM
Ki [4]: 150 nM
IC50 [5]: 418 nM
IC50 (Cytochrome P450 3A4): > 10000 nM
IC50 (Cytochrome P450 2C19): > 10000 nM

O=C(O)CN1C(=O)[C@@]2(CC(=O)N(Cc3cc(Cl)ccc3F)C2=O)c2cc(Cl)ccc21
microsomal CLint at 3 µM [1]: 19 µL/min/mg
microsomal CLint at 3 µM [6]: 5 µL/min/mg
Tmax [7]: 0 h
Ki [2]: 5.3 nM
Papp at 10 µM [3]: 26.4 ×10⁻⁶ cm/s
IC50 [8]: > 30000 nM
Cmax [9]: 1700 ng/mL
Cmax [10]: 68.8 ng/mL
Vd [11]: 5 L/kg
IC50 [12]: > 30000 nM
IC50 [13]: > 30000 nM
logD [14]: -0.5
AUC(0-t) [15]: 1180 ng·h/mL
half-life [16]: 13 h
Tmax [17]: 1.5 h
Cmax [18]: 163 ng/mL
clearance [19]: 33.3 mL/min/kg
half-life [20]: 5.4 h
half-life [21]: 3 h
Vd [22]: 7 L/kg
Ki [4]: 5 nM
IC50 [23]: > 30000 nM
AUC(0-t) [24]: 637 ng·h/mL
clearance [25]: 11.7 mL/min/kg
IC50 [5]: 66 nM
AUC(0-t) [26]: 1910 ng·h/mL
Cmax [27]: 1950 ng/mL
Tmax [28]: 0 h
Tmax [29]: 2.67 h
bioavailability [30]: 32%
IC50 [31]: > 30000 nM
bioavailability [32]: 52%
AUC(0-t) [33]: 339 ng·h/mL
